Data from ChEMBL document CHEMBL1124559, “Synthesis and antiviral activity of the enantiomeric forms of carba-5-iodo-2'-deoxyuridine and carba-(E)-5-(2-bromovinyl)-2'-deoxyuridine” (1989).
Values after ≈ are worked out from the molar mass of the structure shown.

Legend:
Type in all cases: functional
[1] = organism: Oryctolagus cuniculus; experiment: Antiviral activity against F strain of herpes simplex virus-1 in primary rabbit kidney cell cultures
In short: (§1)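 Confluent cell monolayers in microtiter trays infected with 100 CCID50 of virus (1 CCID50 = dose infecting 50% of cultures); after 1 h adsorption, residual virus removed and cultures incubated with varying compound concentrations. Cytopathogenicity scored once complete in untreated infected controls; value is concentration reducing virus-induced cytopathogenicity by 50%, averaged over three to four separate experiments.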

[2] = organism: Oryctolagus cuniculus; experiment: Antiviral activity against G strain of herpes simplex virus-2 in primary rabbit kidney cell cultures; in short: as §1
[3] = organism: Oryctolagus cuniculus; experiment: Antiviral activity against KOS strain of herpes simplex virus-1 in primary rabbit kidney cell cultures; in short: as §1
[4] = organism: Oryctolagus cuniculus; experiment: Antiviral activity against McIntyre strain of herpes simplex virus-1 in primary rabbit kidney cell cultures; in short: as §1
[5] = organism: Oryctolagus cuniculus; experiment: Antiviral activity against Vaccinia virus in primary rabbit kidney cell cultures; in short: as §1
[6] = organism: Oryctolagus cuniculus; experiment: Minimum cytotoxic concentration required to cause a microscopically detectable alteration of rabbit kidney cell morphology
In short: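 Cell cultures exposed to varying compound concentrations; value is concentration required to cause microscopically detectable alteration of cell morphology.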

[7] = organism: Oryctolagus cuniculus; experiment: Antiviral activity against 196 strain of herpes simplex virus-2 in primary rabbit kidney cell cultures; in short: as §1
[8] = organism: Oryctolagus cuniculus; experiment: Antiviral activity against Lyons strain of herpes simplex virus-2 in primary rabbit kidney cell cultures; in short: as §1
[9] = organism: Oryctolagus cuniculus; experiment: Antiviral activity against VMW 1837 strain of thymidine kinase deficient (TK-) herpes simplex virus-1 in primary rabbit kidney cell cultures; in short: as §1
[10] = organism: Oryctolagus cuniculus; experiment: Antiviral activity against Vesicular stomatitis virus in primary rabbit kidney cell cultures; in short: as §1
[11] = organism: Oryctolagus cuniculus; experiment: Antiviral activity against B2006 strain of thymidine kinase deficient (TK-) herpes simplex virus-1 in primary rabbit kidney cell cultures; in short: as §1
[12] = Oryctolagus cuniculus, read-out: MIC

SMILES | MIC [1] [µg/mL] | MIC [2] [µg/mL] | MIC [3] [µg/mL] | MIC [4] [µg/mL] | MIC [5] [µg/mL] | MCC [6] [µg/mL] | MIC [7] [µg/mL] | MIC [8] [µg/mL] | MIC [9] [µg/mL] | MIC [10] [µg/mL] | MIC [11] [µg/mL] | MIC [1, 12] [µg/mL] | MIC [2, 12] [µg/mL] | MIC [3, 12] [µg/mL] | MIC [4, 12] [µg/mL] | MIC [5, 12] [µg/mL]
O=c1[nH]c(=O)n([C@@H]2C[C@H](CO)[C@@H](O)C2)cc1I (racemic) | 0.1 (≈ 0.284 µM) | 20 (≈ 56.8 µM) | 0.1 (≈ 0.284 µM) | 0.1 (≈ 0.284 µM) | 150 (≈ 426 µM) |  |  |  |  |  |  |  |  |  |  | 
O=c1[nH]c(=O)n([C@@H]2C[C@H](CO)[C@@H](O)C2)cc1I (stereo in doubt; (+)) | 0.07 (≈ 0.199 µM) | 10 (≈ 28.4 µM) | 0.07 (≈ 0.199 µM) | 0.2 (≈ 0.568 µM) | 40 (≈ 114 µM) | > 400 | > 400 | > 400 | > 400 | > 400 | > 400 |  |  |  |  | 
O=c1[nH]c(=O)n([C@@H]2C[C@H](CO)[C@@H](O)C2)cc1I (stereo in doubt; (-)) | 7 (≈ 19.9 µM) | 70 (≈ 199 µM) | 1 (≈ 2.84 µM) | 20 (≈ 56.8 µM) | >400 |  |  |  |  |  |  |  |  |  |  | 
O=c1[nH]c(=O)n([C@H]2C[C@H](O)[C@@H](CO)O2)cc1/C=C/Br [BRIVUDINE] |  |  |  |  |  | > 400 | 70 (≈ 210 µM) | 7 (≈ 21 µM) | > 400 | > 400 | 150 (≈ 450 µM) | 0.02 (≈ 0.06 µM) | 2 (≈ 6 µM) | 0.01 (≈ 0.03 µM) | 0.025 (≈ 0.075 µM) | 15 (≈ 45 µM)
O=c1[nH]c(=O)n([C@H]2C[C@H](O)[C@@H](CO)O2)cc1I [IDOXURIDINE] |  |  |  |  |  | > 400 | 2 (≈ 5.65 µM) | 1 (≈ 2.82 µM) | > 400 | > 400 | > 400 | 0.07 (≈ 0.198 µM) | 0.4 (≈ 1.13 µM) | 0.1 (≈ 0.282 µM) | 0.1 (≈ 0.282 µM) | 0.2 (≈ 0.565 µM)
